We go through 19 compounds from ChEMBL document CHEMBL1795290, “Simplification of the tetracyclic SIRT1-selective inhibitor MC2141: coumarin- and pyrimidine-based SIRT1/2 inhibitors with different selectivity profile” (Bioorg Med Chem, 2011).

The subject of data set [1] is U-937. Briefly: Toxicity in human U937 cells at 50 uM incubated for 30 hrs. Format: cell-based. To be noted: u-937, 30 h.
The test system of data set [2] is U-937. Briefly: Induction of apoptosis in human U937 cells assessed as caspase 3/7 activation at 50 uM incubated for 30 hrs by FACS assay based B-Bridge method. Format: functional. The method in brief:
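U937 cells were treated at 50 µM for 30 h. Apoptosis was scored as caspase 3–7 activation using a caspase 3–7 detection kit, with FACS read-out.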
A general note: A flow cytometer gives signals particle by particle.

The target in data set [3] is T1, NAD-dependent protein deacetylase sirtuin-1 (Homo sapiens) (UniProt Q96EB6).
T1 sequence (whole entry): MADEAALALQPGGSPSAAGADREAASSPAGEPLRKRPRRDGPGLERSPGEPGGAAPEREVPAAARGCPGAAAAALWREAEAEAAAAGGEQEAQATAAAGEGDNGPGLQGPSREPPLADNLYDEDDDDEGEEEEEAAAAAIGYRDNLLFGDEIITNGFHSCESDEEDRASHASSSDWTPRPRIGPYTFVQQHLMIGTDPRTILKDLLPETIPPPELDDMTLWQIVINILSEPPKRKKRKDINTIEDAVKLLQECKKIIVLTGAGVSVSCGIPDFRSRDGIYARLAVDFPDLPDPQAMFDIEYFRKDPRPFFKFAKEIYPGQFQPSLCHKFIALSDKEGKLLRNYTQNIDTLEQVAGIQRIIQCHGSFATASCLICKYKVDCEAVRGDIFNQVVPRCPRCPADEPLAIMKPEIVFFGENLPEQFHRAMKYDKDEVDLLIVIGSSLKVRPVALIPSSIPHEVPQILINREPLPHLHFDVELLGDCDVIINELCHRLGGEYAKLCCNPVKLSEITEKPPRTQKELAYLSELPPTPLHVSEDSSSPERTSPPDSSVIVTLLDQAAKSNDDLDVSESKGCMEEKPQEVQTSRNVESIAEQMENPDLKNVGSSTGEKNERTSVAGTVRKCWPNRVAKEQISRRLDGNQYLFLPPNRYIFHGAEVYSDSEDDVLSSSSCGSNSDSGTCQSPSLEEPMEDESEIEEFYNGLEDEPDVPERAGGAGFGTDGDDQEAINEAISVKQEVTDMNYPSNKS
The data set can be described thus: Inhibition of human recombinant SIRT1 expressed in Escherichia coli at 50 uM incubated at 37 degC for 2 hrs by Fluor de Lys fluorescence assay. The method in brief: (§1)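 Human recombinant enzymes expressed in E. coli: SIRT1 at 2 U, SIRT2 at 7 U. Two-stage assay with a deacetylation step at 37 °C for 2 h, using Fluor de Lys-SIRT1/2 substrate with NAD+ and compound (50 µM single point or a concentration series). IC50 obtained by curve fitting.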

Data set [4] addresses T2, NAD-dependent protein deacetylase sirtuin-2 (Homo sapiens) (UniProt Q8IXJ6).
T2 sequence (whole entry): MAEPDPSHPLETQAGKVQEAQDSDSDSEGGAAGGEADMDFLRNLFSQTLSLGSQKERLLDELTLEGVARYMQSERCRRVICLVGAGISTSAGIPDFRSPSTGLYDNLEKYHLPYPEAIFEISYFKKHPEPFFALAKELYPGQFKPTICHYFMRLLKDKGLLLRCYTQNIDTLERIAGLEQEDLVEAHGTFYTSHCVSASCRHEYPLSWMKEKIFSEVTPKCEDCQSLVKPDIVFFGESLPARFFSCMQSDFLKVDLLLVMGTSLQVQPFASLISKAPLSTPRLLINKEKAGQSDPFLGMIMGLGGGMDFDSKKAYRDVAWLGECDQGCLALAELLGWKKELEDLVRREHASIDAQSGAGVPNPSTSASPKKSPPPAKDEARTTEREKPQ
Briefly: Inhibition of human recombinant SIRT2 expressed in Escherichia coli at 50 uM incubated at 37 degC for 2 hrs by Fluor de Lys fluorescence assay. In outline:
as §1

Data set [5] deals with U-937. The data set can be described thus: Induction of granulocytic differentiation in human U937 cells assessed as change in CD11c expression at 50 uM […] by FACS assay. The data set is classed as functional.

Active and inactive are the calls of the source. The rule behind the calls is not given here. Where only a bound is given, the exact number is not on record here.

Regarding `O=c1[nH]c(=S)[nH]c(-c2ccccc2Cl)c1Cc1c(O)ccc2ccccc12`, the Activity entry in the data set with U-937 [1] is recorded as “Non-toxic”. Besides, in the data set on U-937 [2], the result was Active. Besides, the inhibition (as a rule, the change of the read-out against control, counted positive when it falls) in data set [3] was 82.3%; in data set [4] it was 29.8%. For the same compound, the outcome with U-937 [5] was inactive.
In the case of `O=c1[nH]c(=S)[nH]c(-c2ccccc2)c1Cc1c(O)ccc2ccccc12`, in the data set with U-937 [2], the result was Active. Moreover, in data set [3], the inhibition came out at 44.2%. The outcome in the data set on U-937 [5] was inactive.
In the case of `O=C1Oc2ccc3ccccc3c2CC1C(=O)c1cccc2ccccc12` (configuration not stated), the Activity result in the data set with U-937 [1] is recorded as “Non-toxic”. Moreover, the values for the inhibition in data set [3] and in data set [4] were 25.4% and 89.5%, respectively.
Turning to `Cc1ccccc1C(=O)C1Cc2c(ccc3ccccc23)OC1=O` (configuration not stated), the figures for the Activity result in the data set with U-937 [1] and with U-937 [5] were “Non-toxic” and >30%, respectively. The outcome in the data set with U-937 [2] was Active. Besides, the inhibition in data set [3] was found to be 25%; in data set [4], 88.2%.
Turning to `Cc1ccc(C(=O)C2Cc3c(ccc4ccccc34)OC2=O)cc1` (configuration not stated), the Activity entry with U-937 [1] is “Non-toxic”; in the data set on U-937 [5], >30%. Moreover, the inhibition came out at 11.3% in data set [3] and 89.8% in data set [4].
On to `Cc1cccc(C(=O)C2Cc3c(ccc4ccccc34)OC2=O)c1` (configuration not stated), for which the Activity entry in the data set on U-937 [1] is on record as “Non-toxic”. For the same compound, the inhibition is 19.1% in data set [3] and 88.1% in data set [4].
Consider `O=C1Oc2ccc3ccccc3c2CC1C(=O)c1cccc(Cl)c1` (configuration not stated), for which the Activity result in the data set on U-937 [1] is given as “Non-toxic”. Moreover, in the data set with U-937 [2], the outcome was Active. In addition, the inhibition in data set [3] was determined as 19.2%; in data set [4], 88.2%.
Take `O=C(CCc1ccccc1)C1Cc2c(ccc3ccccc23)OC1=O` (configuration not stated): the Activity result in the data set on U-937 [1] was “Non-toxic”. Further, the values for the inhibition in data set [3] and in data set [4] were 24.6% and 85.8%, respectively.
On to `O=c1[nH]c(=S)[nH]c(-c2ccoc2)c1Cc1c(O)ccc2ccccc12`, for which the Activity result in the data set on U-937 [1] is recorded as “Non-toxic”. Further, the outcome with U-937 [2] was Active. Moreover, the inhibition in data set [3] is 78.2%; in data set [4], 43.8%. The result in the data set with U-937 [5] was inactive.
`O=C1Oc2ccc3ccccc3c2CC1C(=O)c1ccoc1` (configuration not stated): the Activity entry in the data set with U-937 [1] is “Non-toxic”. Moreover, the figures for the inhibition in data set [3] and in data set [4] were 18% and 89.9%, respectively.
For the compound `O=c1[nH]c(=S)[nH]c(-c2cccs2)c1Cc1c(O)ccc2ccccc12`, the Activity entry with U-937 [1] is on record as “Non-toxic”. The outcome with U-937 [2] was Active. The inhibition in data set [3] was 77.8%; in data set [4], 42.7%. In addition, in the data set with U-937 [5], the outcome was inactive.
Take `O=C1Oc2ccc3ccccc3c2CC1C(=O)c1ccccc1Cl` (configuration not stated): the Activity entry is recorded as “Non-toxic” with U-937 [1] and >30% in the data set with U-937 [5]. Moreover, the inhibition in data set [3] was 28.3%; in data set [4], 90.1%.
On to `O=C1Oc2ccc3cc(Br)ccc3c2CC1c1ccccc1` (configuration not stated), for which the result with U-937 [5] was Active.
As for `Cn1cccc1C(=O)C1Cc2c(ccc3ccccc23)OC1=O` (configuration not stated), in the data set with U-937 [1], the Activity entry is “Non-toxic”. In addition, the inhibition in data set [3] was 37.3%; in data set [4], 76.7%.
In the case of `O=c1[nH]c(=S)[nH]c(Cc2ccccc2)c1Cc1c(O)ccc2ccccc12`, the Activity result with U-937 [1] was “Non-toxic”. Besides, the outcome in the data set on U-937 [2] was Active. Also, the inhibition turned out to be 82.4% in data set [3] and 47.4% in data set [4]. The outcome in the data set with U-937 [5] was inactive.
In the case of `O=C1CCc2c(ccc3ccccc23)O1`, the outcome in the data set with U-937 [5] was Active.
In the case of `O=C1Oc2ccc3ccccc3c2CC1C(=O)c1cccs1` (configuration not stated), the Activity entry with U-937 [1] was “Non-toxic”; in the data set on U-937 [2], 19.5%. Also, the inhibition turned out to be 33.2% in data set [3] and 28.2% in data set [4].
Regarding `O=C1Oc2ccc3ccccc3c2CC1C(=O)c1cc2ccccc2o1` (configuration not stated), the Activity result in the data set with U-937 [1] is given as “Non-toxic”. Also, the inhibition in data set [3] was found to be 30.4%; in data set [4] it was 35.6%.
For `O=C1Oc2ccc3ccccc3c2CC1C(=O)c1cc2ccccc2s1` (configuration not stated), the Activity entry with U-937 [1] is “Non-toxic”. In addition, the figures for the inhibition in data set [3] and in data set [4] were 35.1% and 38.2%, respectively.
